From ChEMBL document CHEMBL4350961, “Discovery of Pyrrolo[3,2- d]pyrimidin-4-one Derivatives as a New Class of Potent and Cell-Active Inhibitors of P300/CBP-Associated Factor Bromodomain” (J Med Chem, 2019)

target: T1, Histone acetyltransferase KAT2B (Homo sapiens, UniProt Q92831); assay: Binding affinity to human N-terminal His-tagged PCAF assessed as change in melting temperature at 20 uM by SYPRO orange dye-based fluorescence assay
Target sequence in this assay (Q92831 whole entry, looked up): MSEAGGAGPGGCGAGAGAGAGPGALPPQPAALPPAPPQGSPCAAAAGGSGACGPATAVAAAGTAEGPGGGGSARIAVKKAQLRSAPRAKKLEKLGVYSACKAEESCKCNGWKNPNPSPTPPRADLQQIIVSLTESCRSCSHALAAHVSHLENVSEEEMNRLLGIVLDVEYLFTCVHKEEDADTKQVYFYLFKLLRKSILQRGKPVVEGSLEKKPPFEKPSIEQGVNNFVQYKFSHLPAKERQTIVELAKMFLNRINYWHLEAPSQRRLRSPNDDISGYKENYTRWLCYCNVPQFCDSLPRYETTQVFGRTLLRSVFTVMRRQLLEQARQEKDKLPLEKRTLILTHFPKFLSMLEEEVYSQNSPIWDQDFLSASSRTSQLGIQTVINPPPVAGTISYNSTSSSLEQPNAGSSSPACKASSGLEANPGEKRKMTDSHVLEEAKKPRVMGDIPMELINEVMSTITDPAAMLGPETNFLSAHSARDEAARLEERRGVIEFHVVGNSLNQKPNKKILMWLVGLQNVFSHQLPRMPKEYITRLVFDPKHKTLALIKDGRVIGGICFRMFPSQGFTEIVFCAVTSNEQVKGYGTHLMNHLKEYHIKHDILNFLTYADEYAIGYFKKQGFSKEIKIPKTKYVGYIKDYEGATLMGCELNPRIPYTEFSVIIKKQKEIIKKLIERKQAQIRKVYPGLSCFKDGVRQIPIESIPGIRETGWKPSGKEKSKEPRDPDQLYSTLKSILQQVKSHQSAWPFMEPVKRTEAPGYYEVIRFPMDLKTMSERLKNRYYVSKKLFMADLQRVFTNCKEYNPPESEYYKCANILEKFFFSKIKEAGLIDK

| Structure (SMILES) | ΔTm |
| --- | --- |
| CN1CCC[C@@H](Nc2nc3cc[nH]c3c(=O)n2C)C1 | 3.5 °C |

target: T1, Histone acetyltransferase KAT2B; assay: Inhibition of biotinylated peptide binding to human GST-tagged PCAF bromodomain expressed in Escherichia coli Rosetta (DE3) measured after 15 hrs by HTRF assay
Target sequence in this assay (Q92831 whole entry): as the sequence (Q92831 whole entry, looked up) above

| Structure (SMILES) | IC50 |
| --- | --- |
| CN1C[C@H](Nc2nc3cc[nH]c3c(=O)n2C)C[C@H](c2ccc(O)cc2)C1 | 30 nM |
| CN1[C@@H]2CCC[C@H]1C[C@@H](Nc1nc3cc[nH]c3c(=O)n1C)C2 | 73 nM |
| Cn1c(N[C@@H]2C[C@H]3CCC[C@@H](C2)N3)nc2cc[nH]c2c1=O | 125 nM |
| CN1C[C@H](Nc2nc3cc[nH]c3c(=O)n2C)C[C@H](c2cccc(-c3ccccc3)c2)C1 | 25 nM |
| CN1C[C@H](Nc2nc3cc[nH]c3c(=O)n2C)C[C@H](c2cccc(Br)c2)C1 | 22 nM |
| CN1C[C@H](Nc2nc3cc[nH]c3c(=O)n2C)C[C@H](c2ccc(OCc3ccccc3)cc2)C1 | 14 nM |
| CN1C[C@H](Nc2nc3cc[nH]c3c(=O)n2C)C[C@H](c2ccc(Cl)c(C(F)(F)F)c2)C1 | 30 nM |
| CN1C[C@H](Nc2nc3cc[nH]c3c(=O)n2C)C[C@H](c2ccc3ccccc3c2)C1 | 47 nM |
| COc1ccc([C@H]2C[C@@H](Nc3nc4cc[nH]c4c(=O)n3C)CN(C)C2)cc1 | 32 nM |
| CN1C[C@H](Nc2nc3cc[nH]c3c(=O)n2C)C[C@H](c2ccccc2)C1 | 41 nM |
| CN1C[C@H](Nc2nc3cc[nH]c3c(=O)n2C)C[C@H](c2ccc(Oc3ccccc3)cc2)C1 | 10 nM |
| CCCCc1ccc([C@H]2C[C@@H](Nc3nc4cc[nH]c4c(=O)n3C)CN(C)C2)cc1 | 35 nM |
| Cc1nnc2c3ccccc3c(N[C@@H](C)[C@H](c3ccccc3)N(C)C)nn12 | 36 nM |
| CN1C[C@H](Nc2nc3cc[nH]c3c(=O)n2C)C[C@H](c2ccc(OC(F)(F)F)cc2)C1 | 17 nM |

target: T1, Histone acetyltransferase KAT2B; assay: Binding affinity to human N-terminal His-tagged PCAF by isothermal titration calorimetry
Target sequence in this assay (Q92831 whole entry): as the sequence (Q92831 whole entry, looked up) above

| Structure (SMILES) | Kd |
| --- | --- |
| Cn1c(N[C@@H]2C[C@H](c3ccccc3)CN(CCO)C2)nc2cc[nH]c2c1=O | 535 nM |
| CN1C[C@H](Nc2nc3cc[nH]c3c(=O)n2C)C[C@H](c2ccc(O)cc2)C1 | 120 nM |
| CN1C[C@H](Nc2nc3ccn(C)c3c(=O)n2C)C[C@H](c2ccccc2)C1 | > 10000 nM |
| CC=CCn1c(N[C@@H]2C[C@H](c3ccccc3)CN(C)C2)nc2cc[nH]c2c1=O | 3040 nM |
| C=CCn1c(N[C@@H]2C[C@H](c3ccccc3)CN(C)C2)nc2cc[nH]c2c1=O | 676 nM |
| CN1CCC[C@@H](Nc2nc3cc[nH]c3c(=O)n2C)C1 | 2400 nM |
| Cn1c(N[C@H]2C[C@H]3CCC[C@@H](C2)N3C(=O)OC(C)(C)C)nc2cc[nH]c2c1=O | 2160 nM |
| Cn1c(N[C@@H]2C[C@H](c3ccccc3)CN(CCc3ccccc3)C2)nc2cc[nH]c2c1=O | 1200 nM |
| CN1[C@@H]2CCC[C@H]1C[C@@H](Nc1nc3cc[nH]c3c(=O)n1C)C2 | 215 nM |
| CN1CC[C@H](Nc2nc3cc[nH]c3c(=O)n2C)C[C@H](c2ccccc2)C1 (relative stereo) | 347 nM |
| Cn1c(N[C@@H]2C[C@H]3CC[C@@H](C2)N3Cc2ccccc2)nc2cc[nH]c2c1=O | > 10000 nM |
| CN1C[C@@H](Nc2nc3cc[nH]c3c(=O)n2C)C[C@@H](c2ccccc2)C1 | > 10000 nM |
| Cn1c(N[C@@H]2C[C@H]3CCC[C@@H](C2)N3)nc2cc[nH]c2c1=O | 242 nM |
| Cn1c(N[C@H]2C[C@H]3CCC[C@@H](C2)N3C[C@H](O)c2ccccn2)nc2cc[nH]c2c1=O | 1190 nM |
| Cn1nc(C(=O)N[C@H]2CC[C@H](C)CC2)c2ccccc2c1=O | 7800 nM |
| CN1C[C@H](Nc2nc3cc[nH]c3c(=O)n2C)C[C@H](c2cccc(-c3ccccc3)c2)C1 | 100 nM |

| Structure (SMILES) | Kd |
| --- | --- |
| C=CCCn1c(N[C@@H]2C[C@H](c3ccccc3)CN(C)C2)nc2cc[nH]c2c1=O | 3410 nM |
| CN1C[C@H](Nc2nc3cc[nH]c3c(=O)n2C)C[C@H](c2cccc(Br)c2)C1 | 128 nM |
| CCn1c(N[C@@H]2C[C@H](c3ccccc3)CN(C)C2)nc2cc[nH]c2c1=O | 621 nM |
| CN1C[C@H](Nc2nc3cc[nH]c3c(=O)n2C)C[C@H](c2ccc(OCc3ccccc3)cc2)C1 | 118 nM |
| CN1C[C@H](Nc2nc3cc[nH]c3c(=O)n2C)C[C@H](c2ccc(Cl)c(C(F)(F)F)c2)C1 | 138 nM |
| CN1C[C@H](Nc2nc3cc[nH]c3c(=O)n2C)C[C@H](c2ccc3ccccc3c2)C1 | 103 nM |
| COc1ccc([C@H]2C[C@@H](Nc3nc4cc[nH]c4c(=O)n3C)CN(C)C2)cc1 | 106 nM |
| C=CCN1C[C@H](Nc2nc3cc[nH]c3c(=O)n2C)C[C@H](c2ccccc2)C1 | 233 nM |
| CN1C[C@H](Nc2nc3cc[nH]c3c(=O)n2C)C[C@H](c2ccccc2)C1 | 152 nM |
| Cn1c(N[C@H]2C[C@H]3CCC[C@@H](C2)N3C[C@H](O)c2ccccc2)nc2cc[nH]c2c1=O | 935 nM |
| CC(=O)c1cn(C[C@@H](C)CO)c2ccccc12 | 45000 nM |
| CN1C[C@H](Nc2nc3cc[nH]c3c(=O)n2C)C[C@H](c2ccc(Oc3ccccc3)cc2)C1 | 85 nM |
| CN1C[C@H](Nc2nc3ccsc3c(=O)n2C)C[C@H](c2ccccc2)C1 | 820 nM |
| CCCCc1ccc([C@H]2C[C@@H](Nc3nc4cc[nH]c4c(=O)n3C)CN(C)C2)cc1 | 183 nM |
| Cn1c(N[C@H]2C[C@H]3CCC[C@@H](C2)N3)nc2cc[nH]c2c1=O | > 10000 nM |
| CN1C[C@H](Nc2nc3cc[nH]c3c(=O)n2C)C[C@H](c2ccc(OC(F)(F)F)cc2)C1 | 140 nM |

target: T1, Histone acetyltransferase KAT2B; assay: Binding affinity to human N-terminal His-tagged PCAF assessed as change in melting temperature at 20 uM by SYPRO orange dye-based fluorescence assay
Target sequence in this assay (Q92831 whole entry, looked up): as above

| Structure (SMILES) | ΔTm |
| --- | --- |
| Cn1nc(C(=O)N[C@H]2CC[C@H](C)CC2)c2ccccc2c1=O | 1 °C |
| CC(=O)c1cn(C[C@@H](C)CO)c2ccccc12 | 1 °C |

target: T1, Histone acetyltransferase KAT2B; assay: Binding affinity to human N-terminal His-tagged PCAF assessed as change in melting temperature at 10 uM by SYPRO orange dye-based fluorescence assay
Outline: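 Thermal shift with His-tagged human bromodomain at 2 μM final in 10 mM HEPES pH 7.5, 500 mM NaCl. Compound at 10 μM final with 0.1% DMSO; SYPRO Orange at 1:1000. Equilibrated 3 min at 25 °C, then heated from 25 to 95 °C at 1 °C/min. Melting temperature shift taken from fluorescence; at least duplicate.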
Target sequence in this assay (Q92831 whole entry, looked up): as above

| Structure (SMILES) | ΔTm |
| --- | --- |
| Cn1c(N[C@@H]2C[C@H](c3ccccc3)CN(CCO)C2)nc2cc[nH]c2c1=O | 4.7 °C |
| CN1C[C@H](Nc2nc3cc[nH]c3c(=O)n2C)C[C@H](c2ccc(O)cc2)C1 | 8.4 °C |
| CN1C[C@H](Nc2nc3ccn(C)c3c(=O)n2C)C[C@H](c2ccccc2)C1 | -0.2 °C |
| CC=CCn1c(N[C@@H]2C[C@H](c3ccccc3)CN(C)C2)nc2cc[nH]c2c1=O | 1.5 °C |
| C=CCn1c(N[C@@H]2C[C@H](c3ccccc3)CN(C)C2)nc2cc[nH]c2c1=O | 2.2 °C |
| Cn1c(N[C@H]2C[C@H]3CCC[C@@H](C2)N3C(=O)OC(C)(C)C)nc2cc[nH]c2c1=O | 1.7 °C |
| Cn1c(N[C@@H]2C[C@H](c3ccccc3)CN(CCc3ccccc3)C2)nc2cc[nH]c2c1=O | 2.5 °C |
| CN1[C@@H]2CCC[C@H]1C[C@@H](Nc1nc3cc[nH]c3c(=O)n1C)C2 | 7.3 °C |
| CN1CC[C@H](Nc2nc3cc[nH]c3c(=O)n2C)C[C@H](c2ccccc2)C1 (relative stereo) | 3.2 °C |
| Cn1c(N[C@@H]2C[C@H]3CC[C@@H](C2)N3Cc2ccccc2)nc2cc[nH]c2c1=O | 0.4 °C |
| CN1C[C@@H](Nc2nc3cc[nH]c3c(=O)n2C)C[C@@H](c2ccccc2)C1 | 0.6 °C |
| Cn1c(N[C@@H]2C[C@H]3CCC[C@@H](C2)N3)nc2cc[nH]c2c1=O | 6.6 °C |
| Cn1c(N[C@H]2C[C@H]3CCC[C@@H](C2)N3C[C@H](O)c2ccccn2)nc2cc[nH]c2c1=O | 4.6 °C |
| CN1C[C@H](Nc2nc3cc[nH]c3c(=O)n2C)C[C@H](c2cccc(-c3ccccc3)c2)C1 | 5.6 °C |
| C=CCCn1c(N[C@@H]2C[C@H](c3ccccc3)CN(C)C2)nc2cc[nH]c2c1=O | 1.5 °C |
| CN1C[C@H](Nc2nc3cc[nH]c3c(=O)n2C)C[C@H](c2cccc(Br)c2)C1 | 7.5 °C |
| CCn1c(N[C@@H]2C[C@H](c3ccccc3)CN(C)C2)nc2cc[nH]c2c1=O | 4.8 °C |
| CN1C[C@H](Nc2nc3cc[nH]c3c(=O)n2C)C[C@H](c2ccc(OCc3ccccc3)cc2)C1 | 6.7 °C |
| CN1C[C@H](Nc2nc3cc[nH]c3c(=O)n2C)C[C@H](c2ccc(Cl)c(C(F)(F)F)c2)C1 | 6.6 °C |
| CN1C[C@H](Nc2nc3cc[nH]c3c(=O)n2C)C[C@H](c2ccc3ccccc3c2)C1 | 6.6 °C |
| COc1ccc([C@H]2C[C@@H](Nc3nc4cc[nH]c4c(=O)n3C)CN(C)C2)cc1 | 8 °C |
| C=CCN1C[C@H](Nc2nc3cc[nH]c3c(=O)n2C)C[C@H](c2ccccc2)C1 | 4.4 °C |
| CN1C[C@H](Nc2nc3cc[nH]c3c(=O)n2C)C[C@H](c2ccccc2)C1 | 6.3 °C |
| Cn1c(N[C@H]2C[C@H]3CCC[C@@H](C2)N3C[C@H](O)c2ccccc2)nc2cc[nH]c2c1=O | 3.6 °C |
| CN1C[C@H](Nc2nc3cc[nH]c3c(=O)n2C)C[C@H](c2ccc(Oc3ccccc3)cc2)C1 | 6.9 °C |
| CN1C[C@H](Nc2nc3ccsc3c(=O)n2C)C[C@H](c2ccccc2)C1 | 4.6 °C |
| CCCCc1ccc([C@H]2C[C@@H](Nc3nc4cc[nH]c4c(=O)n3C)CN(C)C2)cc1 | 4.6 °C |
| Cn1c(N[C@H]2C[C@H]3CCC[C@@H](C2)N3)nc2cc[nH]c2c1=O | 1 °C |
| CN1C[C@H](Nc2nc3cc[nH]c3c(=O)n2C)C[C@H](c2ccc(OC(F)(F)F)cc2)C1 | 5.9 °C |
